SIAE primary = human SIAE inhibition, primary screen. Q9HAT2. SIAE FP-Rh probe binding, fluorescence polarization. inhibition, % at 9.66 µM. actives 0.69% (n = 370,000). AID 1053197;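 active = inhibition above a cutoff: mean of compounds within the control limits plus 3 SD of those, cut at about 17% in these data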;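 also: 0% = plate median of compound wells and 100% = probe without SIAE protein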
PRMT1 inh = PRMT1 (human) inhibition, primary screen; Q99873; recombinant PRMT1, activity-based probe fluorescence polarization; inhibition, % at 2.79 µM; actives 1.3% (n = 370,000);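 active = inhibition above about 21% made by adding two undisclosed values, limit read from the data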
Target sequence (Q99873 whole entry, looked up): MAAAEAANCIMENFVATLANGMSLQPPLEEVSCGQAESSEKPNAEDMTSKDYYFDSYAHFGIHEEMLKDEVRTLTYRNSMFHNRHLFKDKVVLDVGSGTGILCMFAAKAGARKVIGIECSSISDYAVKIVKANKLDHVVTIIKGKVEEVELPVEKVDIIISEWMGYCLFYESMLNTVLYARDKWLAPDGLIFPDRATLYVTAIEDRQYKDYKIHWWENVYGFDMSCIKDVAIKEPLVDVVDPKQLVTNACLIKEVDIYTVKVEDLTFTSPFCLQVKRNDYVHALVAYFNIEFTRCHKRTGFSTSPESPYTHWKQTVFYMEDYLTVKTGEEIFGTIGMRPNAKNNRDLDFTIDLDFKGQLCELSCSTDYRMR
HTRA1 inhibitor = blocks human HTRA1 serine peptidase; actives 0.5% (n = 340,000); recombinant HTRA1, FP-rhodamine activity-based probe, fluorescence polarization; inhibition, % at 5.96 µM; Q92743; in the data active = inhibition above about 36%;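 also: 0% = enzyme with DMSO and 100% = wells lacking enzyme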
TCR CD3 inh = human TCR-CD3 binding inhibition; actives 0.37% (n = 360,000); TAMRA-labeled TCR probe fluorescence, biochemical; inhibition, % at 9.4 µM; in the data active = inhibition above about 19%;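 also: recombinant mutant TCR 2C K166C tagged with TAMRA read by polarization; 0% = receptor in buffer alone and 100% = receptor with positive control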
mABHD4 FP = inhibitors of mouse ABHD4; Q8VD66; purified mABHD4, FP-Rh probe fluorescence polarization; inhibition, % at 8.92 µM; actives 0.54% (n = 370,000); AID 720543;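 active = inhibition exceeding the mean over every tested compound plus 3 SD, cut at about 30% in these data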;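 also: 0% = plate median of compound wells and 100% = S159A mutant with DMSO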
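Assay system: Wild-type mouse ABHD4 protein | Medium: HEPES pH 7.0 buffer, 150 mM NaCl, 0.01% Pluronic F-127 | Incubation: Enzyme–compound pre-incubation 45 min, then probe 60 min, both 25 °C | Technique: Fluorescence polarization with parallel and perpendicular emission, 525/598 nm | Evaluation: % inhibition of FP-Rh probe binding versus controls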
HTRA1 inh conf = HTRA1 (human) inhibition, confirmation; shares compounds with HTRA1 inhibitor; recombinant HTRA1, FP-rhodamine activity-based probe, fluorescence polarization; inhibition, % at 5.96 µM; actives 66% (n = 1,600); AID 540248;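 active = mean inhibition over three repeats above a set limit taken from the earlier primary screen, cut at about 37% in these data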;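 also: 0% = HTRA1 with DMSO and 100% = wells lacking HTRA1; inhibitors block probe binding so polarization drops and inhibition rises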
Numbers without * were called inactive; nt = not tested or not shown; + = active, no number. The list is not random: actives were taken first. Their share in the collection is about 2.7%.

SMILES	SIAE primary	PRMT1 inh	HTRA1 inhibitor	TCR CD3 inh	mABHD4 FP	HTRA1 inh conf
COc1ccc(C2C(C(=O)Nc3cc(Cl)ccc3F)CCC(=O)N2c2ccc(OC)cc2)cc1 (centres undefined)	-1	1	nt	nt	1	nt
COc1ccccc1NC(=O)CC1C(=O)Nc2ccccc2N1C(=O)c1ccccc1 (centres undefined)	-1	1	0	-4	0	nt
CC(=O)c1cc2c(cc1NC(=O)CSc1ncccn1)OCO2	5	1	10	-7	7	nt
N=C1/C(=C/c2ccc(-c3cccc(C(=O)O)c3)o2)C(=O)N=C2SC(CC(=O)N3CCOCC3)=NN12	-17	10	-7	-2	8	nt
Oc1c(Cl)cc(Cl)c2cccnc12	23*	1	48*	-3	11	56*
O=C(Cc1c[nH]c2ccccc12)Nc1ccc(Nc2cccnc2)cc1	9	1	nt	4	10	nt
CCCCC1=CC2=CC(=O)C(C)(OC(=O)CC)C(=O)C2=CN1CCc1c[nH]c2ccccc12 (centres undefined)	6	3	51*	4	15	36*
COc1cc(CNc2ccc(N3CCCCC3)cc2)ccc1OCC(=O)NC(C)(C)C	7	-1	41*	0	27	8
COc1cc(Br)ccc1C1CC(=O)C(C)C(c2ccc(Br)cc2OC)N1 (centres undefined)	-15	4	-25	2	-22	nt
Cc1nnc(N2C(=O)C(O)=C(C(=O)c3ccco3)C2c2ccc(C(C)(C)C)cc2)s1 (centres undefined)	1	13	-7	-1	-5	nt
CCCCN1CC(COCc2ccccc2)Oc2cccc(Oc3ccc(F)cc3OC)c2S1(=O)=O (centres undefined)	-5	4	nt	0	4	nt
CC(=O)Nc1nc2cc3c(cc2s1)OCO3	10	-3	0	1	4	nt
CCCC(=O)NC(c1ccco1)c1cc(Cl)c2cccnc2c1O (centres undefined)	14	-1	47*	-2	5	54*
COc1ccc(OC)c(/C=N/NC(=O)CCc2ccc(O)c(O)c2)c1	-2	48*	53*	5	12	79*
CC(=O)Nc1cc(-c2cccc(NS(C)(=O)=O)c2)cn2c(-c3cccc(C(F)(F)F)c3)cnc12	-19	4	nt	-3	-27	nt
COCCn1c(-c2ccccc2)csc1=Nc1cccnc1	-1	-2	nt	-1	7	nt
Cc1ccc(S(=O)(=O)c2ccc(C)cc2)cc1	-11	1	0	2	1	nt
O=C(NC1CC1)C1Nc2ccc(OC(F)(F)F)cc2C2C=CCC12 (centres undefined)	3	22*	48*	-12	28	-3
O=c1[nH][nH]c2cc(=O)n(-c3cccc(C(F)(F)F)c3)nc12	11	8	59*	9	62*	13
CCCCC(=O)NC(c1ccccc1OC)c1ccc2cccnc2c1O (centres undefined)	14	-1	60*	-11	11	52*
CN(C)c1nc(-c2ccccn2)nnc1-c1ccccc1	2	-4	52*	-3	2	57*
CC1(OC(=O)C2CCCC2)C(=O)C=C2C=C(c3ccsc3)N(CCc3c[nH]c4ccccc34)C=C2C1=O (centres undefined)	nt	nt	36*	nt	nt	17
Cc1ccc(Cn2c(=N)c(C(=O)NCc3ccco3)cc3c(=O)n4ccccc4nc32)cc1	-3	3	42*	8	12	-36
Cc1cc(C(=O)N/N=C/c2ccc([N+](=O)[O-])s2)c2ccccc2n1	15	6	47*	3	16	29
Cc1ccc2nc(-c3ccccn3)[nH]c2c1	1	1	42*	-6	7	33
SMILES	SIAE primary	PRMT1 inh	HTRA1 inhibitor	TCR CD3 inh	mABHD4 FP	HTRA1 inh conf
Cc1cc(C)cc(NC(=O)c2cc(C)nc3ccccc23)c1	-4	4	-9	3	-11	nt
O=C(O)C1C2C=CC(C2)C1C(=O)NCc1cccc(Cl)c1 (centres undefined)	-3	1	1	-4	-1	nt
Cc1c(Cl)cccc1NC(=O)CSc1nnnn1C	-2	1	0	8	2	nt
CC(C)C[C@H]1COc2cccc(NCCO)c2S(=O)(=O)N1	4	-4	nt	-2	0	nt
Fc1ccc(NC(=S)NNc2ncc(C(F)(F)F)cc2Cl)c(F)c1	5	-5	46*	11	7	69*
CCCOc1c(Br)cc(C(=O)OCc2cc(=O)n3ccsc3n2)cc1OC	-4	3	6	-2	5	nt
CN1CCN(C(c2ccc(Br)cc2)c2cc(Cl)c3cccnc3c2O)CC1 (centres undefined)	-4	-3	52*	-16	-5	70*
COc1ccc(NC(=O)NCCCN2CCN(c3ccc(F)cc3)CC2)cc1OC	-1	-3	nt	nt	5	nt
Nc1cc(N)c(OCC(F)(F)F)cc1OCC(F)(F)F	nt	nt	48*	nt	nt	34
Brc1csc(/C=N/Nc2nc3ccccc3s2)c1	15	3	40*	-8	28	36
N#Cc1c(Nc2ccccc2C(F)(F)F)s[nH]c1=O	11	20	nt	-4	3	nt
FC(F)(F)c1cnc(NNC(=S)Nc2ccc(Cl)cc2)c(Cl)c1	8	-2	49*	-2	14	54*
Cc1ccc(N(Cc2cc(=O)[nH]c3ccccc23)C(=O)CCl)c(C)c1	-15	3	0	3	4	nt
Oc1ccc(N=Cc2ccc(-c3cccs3)s2)cc1	45*	38*	62*	43*	86*	-27
COCc1cc(N2CCN(C(=O)OC(C)(C)C)C[C@H]2C)ccc1N1CCN(Cc2ccccc2)[C@@H](C)C1	0	6	nt	-3	1	nt
Cc1ccc(N2CC(C(=O)NCc3cccs3)CC2=O)cc1C (centres undefined)	16	0	2	-6	-2	nt
CCN(CC)S(=O)(=O)c1ccc(N2CCCC2)c(NC(=O)Cc2c(F)cccc2Cl)c1	6	1	2	-1	-7	nt
Cc1cc2c(N=O)c(NO)ccc2[nH]1	nt	nt	40*	nt	nt	74*
CCCCCCCCn1ccc(=N)cc1	-3	-3	6	2	2	nt
Cc1[nH]c2ccccc2c1C(=O)c1c(N)[nH]c(C(=O)c2ccc(Br)cc2)c1-c1ccc(Br)cc1	9	-1	nt	6	-6	nt
CCCCC(=O)NC(c1ccc(Cl)cc1)c1ccc2cccnc2c1O (centres undefined)	13	-8	40*	-4	14	44*
O=C(O)C1=C2C(=O)Nc3cccc(c32)C2(C1)C(=O)Nc1ccccc12 (centres undefined)	9	17	37*	0	33*	12
O=C(N/N=C\c1ccc([N+](=O)[O-])s1)c1cncc(Br)c1	-6	-2	56*	-2	2	52*
COc1ccccc1Nc1ccc(N)cc1	10	0	68*	2	24	56*
CCOc1ccc(N2C(=O)CS/C2=C(\C(Cl)=C(Cl)Cl)[N+](=O)[O-])cc1	nt	nt	42*	nt	nt	+
CCCC(=O)NC(c1ccc(Cl)cc1Cl)c1ccc2cccnc2c1O (centres undefined)	15	-4	53*	-11	18	56*
